Tests used:
[1] = biological target: T1, human tear lipocalin (TL) (Homo sapiens, UniProt P31025, W35Y); experiment: fluorescence enhancement and blue shift on binding; settings: TL 4 μM, DAUDA 2 μM, 10 mM sodium phosphate, pH 7.3; fluorescent probe
[2] = biological target: T1, human tear lipocalin (TL); experiment: DAUDA fluorescence displacement; assay type: binding
[3] = biological target: human tear lipocalin (TL) (Homo sapiens, UniProt P31025, I75W/W35Y); experiment: Trp fluorescence titration, one-site fit; assay type: binding
human tear lipocalin (TL) (Homo sapiens, UniProt P31025, I75W/W35Y), sequence (P31025 19-176 W35Y/I75W): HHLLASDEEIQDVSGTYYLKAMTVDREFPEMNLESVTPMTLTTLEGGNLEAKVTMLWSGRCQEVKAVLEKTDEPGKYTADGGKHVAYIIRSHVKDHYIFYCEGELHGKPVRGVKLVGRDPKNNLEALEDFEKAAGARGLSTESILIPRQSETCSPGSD
In short: (§1)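 Recombinant human TL single-Trp mutants: native Trp replaced by Tyr, one site changed to Trp. Expressed in E. coli BL21(DE3); purified by gel filtration and DEAE chromatography. About 14 μM protein in 10 mM sodium phosphate, pH 7.3, at room temperature, titrated with palmitic acid or its spin-labeled analogue. 2 min equilibration per addition. Excitation 295 nm, emission read at λmax. One-site fit gave apparent Kd and stoichiometry.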

[4] = biological target: human tear lipocalin (TL) (Homo sapiens, UniProt P31025, M40W/W35Y); experiment: Trp fluorescence titration, one-site fit; assay type: binding
human tear lipocalin (TL) (Homo sapiens, UniProt P31025, M40W/W35Y), sequence (P31025 19-176 W35Y/M40W): as the sequence (P31025 19-176 W35Y/I75W) above, with M22W, W57I counted along it
In short: as §1

[5] = biological target: human tear lipocalin (TL) (Homo sapiens, UniProt P31025, W35Y/Y115W); experiment: Trp fluorescence titration, one-site fit; assay type: binding
human tear lipocalin (TL) (Homo sapiens, UniProt P31025, W35Y/Y115W), sequence (P31025 19-176 W35Y/Y115W): as the sequence (P31025 19-176 W35Y/I75W) above, with W57I, Y97W counted along it
In short: as §1

[6] = biological target: human tear lipocalin (TL) (Homo sapiens, UniProt P31025, C119W/W35Y); experiment: Trp fluorescence titration, one-site fit; assay type: binding
human tear lipocalin (TL) (Homo sapiens, UniProt P31025, C119W/W35Y), sequence (P31025 19-176 W35Y/C119W): as the sequence (P31025 19-176 W35Y/I75W) above, with W57I, C101W counted along it
In short: as §1

[7] = biological target: human tear lipocalin (TL) (Homo sapiens, UniProt P31025, L67W/W35Y); experiment: Trp fluorescence titration, one-site fit; assay type: binding
human tear lipocalin (TL) (Homo sapiens, UniProt P31025, L67W/W35Y), sequence (P31025 19-176 W35Y/L67W): as the sequence (P31025 19-176 W35Y/I75W) above, with L49W, W57I counted along it
In short: as §1

[8] = biological target: human tear lipocalin (TL) (Homo sapiens, UniProt P31025, T55W/W35Y); experiment: Trp fluorescence titration, one-site fit; assay type: binding
human tear lipocalin (TL) (Homo sapiens, UniProt P31025, T55W/W35Y), sequence (P31025 19-176 W35Y/T55W): as the sequence (P31025 19-176 W35Y/I75W) above, with T37W, W57I counted along it
In short: as §1

[9] = biological target: human tear lipocalin (TL) (Homo sapiens, UniProt P31025, L86W/W35Y); experiment: Trp fluorescence titration, one-site fit; assay type: binding
human tear lipocalin (TL) (Homo sapiens, UniProt P31025, L86W/W35Y), sequence (P31025 19-176 W35Y/L86W): as the sequence (P31025 19-176 W35Y/I75W) above, with W57I, L68W counted along it
In short: as §1

[10] = biological target: human tear lipocalin (TL) (Homo sapiens, UniProt P31025, I106W/W35Y); experiment: Trp fluorescence titration, one-site fit; assay type: binding
human tear lipocalin (TL) (Homo sapiens, UniProt P31025, I106W/W35Y), sequence (P31025 19-176 W35Y/I106W): as the sequence (P31025 19-176 W35Y/I75W) above, with W57I, I88W counted along it
In short: as §1

[11] = biological target: human tear lipocalin (TL) (Homo sapiens, UniProt P31025, G121W/W35Y); experiment: Trp fluorescence titration, one-site fit; assay type: binding
human tear lipocalin (TL) (Homo sapiens, UniProt P31025, G121W/W35Y), sequence (P31025 19-176 W35Y/G121W): as the sequence (P31025 19-176 W35Y/I75W) above, with W57I, G103W counted along it
In short: as §1

[12] = biological target: human tear lipocalin (TL) (Homo sapiens, UniProt P31025, L123W/W35Y); experiment: Trp fluorescence titration, one-site fit; assay type: binding
human tear lipocalin (TL) (Homo sapiens, UniProt P31025, L123W/W35Y), sequence (P31025 19-176 W35Y/L123W): as the sequence (P31025 19-176 W35Y/I75W) above, with W57I, L105W counted along it
In short: as §1

T1 sequence (P31025 19-176 W35Y): as the sequence (P31025 19-176 W35Y/I75W) above, with W57I counted along it

IC50 [2] | Kd [3] | Kd [4] | Kd [5] | Kd [6] | Kd [7] | Kd [8] | Kd [9] | Kd [10] | Kd [11] | Kd [12] | SMILES | fluorescence enhancement and blue shift on binding [1]
– | – | – | – | – | – | – | – | – | – | – | CN(C)c1cccc2c(S(=O)(=O)NCCCCCCCCCCC(=O)O)cccc12 [DAUDA, 11-((5-dimethylaminonaphthalene-1-sulfonyl)amino)undecanoic acid] | DAUDA increases significantly and exhibits a blue shift ... when bound to TL
12600 nM | – | – | – | – | – | – | – | – | – | – | CCCCCCCCCCCC(=O)O [LA] | –
2300 nM | 500 ± 100 nM | 900 ± 200 nM | 400 ± 100 nM | 2800 ± 500 nM | 2300 ± 200 nM | 5800 ± 600 nM | 300 ± 100 nM | 500 ± 200 nM | 300 ± 100 nM | 500 ± 100 nM | CCCCCCCCCCCCCCCC(=O)O [PA] | –
